Measurements from publication PMC6911266 (Nature, 2019).
Positions count from the first letter of the chain named.

Experiments:
[1] = system: P. falciparum parasites with PfCRT haplotypes/mutations; details: cited from earlier work; for Associated Phenotype, mutation C350R: haplotype 7G8+C350R, this study; for Associated Phenotype, mutation C350R / Associated Phenotype, mutation C72S / Associated Phenotype, mutation F145I / Associated Phenotype, mutation G353V / Associated Phenotype, mutation H97Y / Associated Phenotype, mutation I218F / Associated Phenotype, mutation M343L / Associated Phenotype, mutation T93S / Associated Phenotype, mutation A220S / Associated Phenotype, mutation I356T/L / Associated Phenotype, mutation N326S/D / Associated Phenotype, mutation M74I / Associated Phenotype, mutation N75E / Associated Phenotype, mutation Q271E / Associated Phenotype, mutation R371I / Associated Phenotype, mutation K76T: field; for Associated Phenotype, mutation C72S: haplotype 7G8; for Associated Phenotype, mutation C101F: haplotype Dd2+C101F, lab; for Associated Phenotype, mutation F145I: haplotype Dd2+F145I; for Associated Phenotype, mutation G353V: haplotype Dd2+G353V; for Associated Phenotype, mutation H97Y: haplotype Dd2+H97Y; for Associated Phenotype, mutation I218F: haplotype Dd2+I218F; for Associated Phenotype, mutation M343L: haplotype Dd2+M343L; for Associated Phenotype, mutation T93S: haplotype Dd2+T93S; for Associated Phenotype, mutation A220S / Associated Phenotype, mutation I356T/L / Associated Phenotype, mutation N326S/D: haplotype Dd2/7G8; for Associated Phenotype, mutation M74I / Associated Phenotype, mutation N75E / Associated Phenotype, mutation Q271E / Associated Phenotype, mutation R371I: haplotype Dd2; for Associated Phenotype, mutation K76T: haplotype Dd2 and 7G8
PfCRT WT (3D7) [2] = target: T1, PfCRT WT (3D7) (Plasmodium falciparum, UniProt Q9N623); test: Equilibrium dialysis binding, PfCRT variant in nanodiscs; details: for Bmax, binding at pH 5.5 / Bmax, binding at pH 7.5: equilibrium dialysis
T1 sequence (Q9N623 1-424): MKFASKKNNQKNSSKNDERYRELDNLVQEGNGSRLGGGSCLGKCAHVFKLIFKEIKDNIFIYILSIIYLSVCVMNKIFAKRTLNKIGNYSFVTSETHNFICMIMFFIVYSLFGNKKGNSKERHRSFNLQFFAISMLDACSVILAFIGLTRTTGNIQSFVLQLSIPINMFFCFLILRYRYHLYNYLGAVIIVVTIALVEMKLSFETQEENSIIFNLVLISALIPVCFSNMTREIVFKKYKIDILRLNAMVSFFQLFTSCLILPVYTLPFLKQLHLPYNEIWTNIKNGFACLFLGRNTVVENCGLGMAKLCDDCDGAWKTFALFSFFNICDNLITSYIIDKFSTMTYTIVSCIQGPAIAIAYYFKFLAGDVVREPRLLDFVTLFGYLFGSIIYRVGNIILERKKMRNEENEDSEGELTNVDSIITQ
Summary of the method: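 Saturation binding of [3H]-CQ (1 Ci/mmol) or [3H]-PPQ (2.5 Ci/mmol) by equilibrium dialysis (12,000–14,000 MWCO) with 4.2 pmol PfCRT in POPG/MSP1D1 nanodiscs (BacMam, HEK293S GnTi- cells). Kd came from global non-linear regression, N=3.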

PfCRT 7G8+C350R = target: T2, PfCRT 7G8+C350R (Plasmodium falciparum, UniProt W7FI62, C350R); test: Transport; format: biochemical; details: for 1-min uptake, transport in proteoliposomes: 100 nM [3H]-drug, inwardly-directed pH gradient; for Vmax, transport in proteoliposomes: initial rates over 3 s, Michaelis-Menten fit; for transport activity (in words): proteoliposomes
T2 sequence (W7FI62 1-424 C350R): T1 sequence (Q9N623 1-424) with C72S, K76T, A220S, N326D, C350R, I356L

[3] = system: P. falciparum 7G8^7G8+C350R parasite line; test: Parasite drug susceptibility assay; format: cell-based, Plasmodium falciparum; details: Plasmodium falciparum, 7G8, 72 h
Summary of the method: (§1)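 Asynchronous asexual blood-stage parasites were seeded at 0.3% parasitemia and 1% hematocrit into 2-fold, 10-point test compound dilutions. Incubation was 72 h at 37°C under 5% O2/5% CO2/90% N2. Final parasitemia was read by flow cytometry. IC50 came from nonlinear regression, 4 independent assays in duplicate, with two-tailed Mann-Whitney U tests.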

[4] = system: P. falciparum 7G8^7G8+C350R parasite line; test: [3H]-drug accumulation assay in cultured parasites; format: cell-based, Plasmodium falciparum; details: 60 min, trophozoites
Summary of the method: (§2)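 Sorbitol-synchronized early trophozoites (24–26 h) were magnet-purified and resuspended in bicarbonate-free RPMI 1640 (25 mM HEPES, 10 mM glucose, 0.2 mM hypoxanthine, pH 7.4), counted by hemocytometer. They were mixed with an equal volume of radiolabelled drug (10 nM [3H]-CQ before mixing) for 1 h at 37°C, spun through dibutyl phthalate, then scintillation counted. CAR was internal/external drug, corrected for uninfected erythrocytes, per 10^6 cells at 75 fl; 4–6 assays in duplicate.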

PfCRT 7G8+F145I = target: T3, PfCRT 7G8+F145I (Plasmodium falciparum, UniProt W7FI62, F145I); test: Transport; format: biochemical; details: for 1-min uptake, transport in proteoliposomes: 100 nM [3H]-drug, inwardly-directed pH gradient; for Vmax, transport in proteoliposomes: initial rates over 3 s, Michaelis-Menten fit; for transport activity (in words): proteoliposomes
T3 sequence (W7FI62 1-424 F145I): T1 sequence (Q9N623 1-424) with C72S, K76T, F145I, A220S, N326D, I356L

[5] = system: P. falciparum 7G8^7G8 parasite line; test: [3H]-drug accumulation assay in cultured parasites; format: cell-based, Plasmodium falciparum; details: 60 min, trophozoites
Summary of the method: as §2

[6] = system: P. falciparum WT (3D7) parasite line; test: [3H]-drug accumulation assay in cultured parasites; format: cell-based, Plasmodium falciparum; details: 60 min, trophozoites
Summary of the method: as §2

[7] = system: P. falciparum Dd2^Dd2 parasite line; test: Parasite drug susceptibility assay; format: cell-based, Plasmodium falciparum; details: Plasmodium falciparum, DD2, 72 h
Summary of the method: as §1

PfCRT WT (3D7) [8] = target: T1, PfCRT WT (3D7); test: Transport; format: biochemical; details: for 1-min uptake, transport in proteoliposomes: 100 nM [3H]-drug, inwardly-directed pH gradient; for transport activity (in words): proteoliposomes
Summary of the method: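 PfCRT proteoliposomes (40 ng protein per assay) are loaded with 100 mM KPi, pH 7.5, and 2 mM β-mercaptoethanol. They are diluted into 100 mM Tris/Mes, pH 5.5, giving an inward pH gradient, with 100 nM [3H]-CQ (5.45 Ci/mmol) or [3H]-PPQ (15 Ci/mmol) for 1 min. Filter mock uptake without liposomes and control-liposome uptake are subtracted. Data come from 2 independent experiments, each with 4 technical replicates.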

| Compound | Associated Phenotype, mutation C350R [1] | Associated Phenotype, mutation C72S [1] | Associated Phenotype, mutation C101F [1] | Associated Phenotype, mutation F145I [1] | Associated Phenotype, mutation G353V [1] | Associated Phenotype, mutation H97Y [1] | Associated Phenotype, mutation I218F [1] | Associated Phenotype, mutation M343L [1] | Associated Phenotype, mutation T93S [1] | Associated Phenotype, mutation A220S [1] | Associated Phenotype, mutation I356T/L [1] | Associated Phenotype, mutation N326S/D [1] | Associated Phenotype, mutation M74I [1] | Associated Phenotype, mutation N75E [1] | Associated Phenotype, mutation Q271E [1] | Associated Phenotype, mutation R371I [1] | Associated Phenotype, mutation K76T [1] | Kd (PfCRT WT (3D7) [2]) | Bmax, binding at pH 5.5 (PfCRT WT (3D7) [2]) | Bmax, binding at pH 7.5 (PfCRT WT (3D7) [2]) | also measured |
| --- | --- | --- | --- | --- | --- | --- | --- | --- | --- | --- | --- | --- | --- | --- | --- | --- | --- | --- | --- | --- | --- |
| CCN(CC)CCCC(C)Nc1ccnc2cc(Cl)ccc12 (stereo not drawn) [CQ, chloroquine] | S | R | S | S | S | PPQ-R (CQ-R) | R low | S | PPQ-R (CQ-R) | R | R | R | R | R | R | R | R | 280 ± 40 nM | 0.40 ± 0.02 mol CQ/mol PfCRT | 0.42 ± 0.02 mol CQ/mol PfCRT | 1-min uptake, transport in proteoliposomes (PfCRT 7G8+C350R): 0.80 ± 0.21 nmol/mg; Vmax, transport in proteoliposomes (PfCRT 7G8+C350R): 17.97 ± 0.87 nmol/mg/min; transport activity (in words) (PfCRT 7G8+C350R): reduced uptake; IC50 [3]: 6.9 ± 0.3 nM; [3H]-CQ CAR (cellular accumulation ratio) ([4]; 5 nM [3H]-CQ): 406.4 ± 22.4; 1-min uptake, transport in proteoliposomes (PfCRT 7G8+F145I): 0.24 ± 0.05 nmol/mg; Vmax, transport in proteoliposomes (PfCRT 7G8+F145I): 63.01 ± 3.57 nmol/mg/min; transport activity (in words) (PfCRT 7G8+F145I): reduced uptake; [3H]-CQ CAR (cellular accumulation ratio) ([5]; 5 nM [3H]-CQ): 14.5 ± 3.7; [3H]-CQ CAR (cellular accumulation ratio) ([6]; 5 nM [3H]-CQ): 876.7 ± 38.7; IC50 [7]: 143 ± 21.8 nM; 1-min uptake, transport in proteoliposomes (PfCRT WT (3D7) [8]): 0.58 ± 0.08 nmol/mg; transport activity (in words) (PfCRT WT (3D7) [8]): minimal uptake |
| Clc1ccc2c(N3CCN(CCCN4CCN(c5ccnc6cc(Cl)ccc56)CC4)CC3)ccnc2c1 [PPQ, piperaquine] | R low | S | R | R | R mod. | PPQ-R (CQ-R) | R | R low | PPQ-R (CQ-R) | S | S | S | S | S | S | S | S | 260 ± 40 nM | 0.38 ± 0.02 mol CQ/mol PfCRT | 0.40 ± 0.02 mol CQ/mol PfCRT | 1-min uptake, transport in proteoliposomes (PfCRT 7G8+C350R): 0.82 ± 0.07 nmol/mg; Vmax, transport in proteoliposomes (PfCRT 7G8+C350R): 153.00 ± 3.10 nmol/mg/min; transport activity (in words) (PfCRT 7G8+C350R): substantially increased; IC50 [3]: 29.5 ± 1.6 nM; [3H]-PPQ CAR (cellular accumulation ratio) ([4]; 20 nM [3H]-PPQ): 1207.4 ± 119.8; 1-min uptake, transport in proteoliposomes (PfCRT 7G8+F145I): 1.41 ± 0.12 nmol/mg; Vmax, transport in proteoliposomes (PfCRT 7G8+F145I): 109.30 ± 7.27 nmol/mg/min; transport activity (in words) (PfCRT 7G8+F145I): substantially increased; [3H]-PPQ CAR (cellular accumulation ratio) ([5]; 20 nM [3H]-PPQ): 1943.9 ± 82.2; [3H]-PPQ CAR (cellular accumulation ratio) ([6]; 20 nM [3H]-PPQ): 2123.8 ± 72.2; IC50 [7]: 18.3 ± 1.9 nM; 1-min uptake, transport in proteoliposomes (PfCRT WT (3D7) [8]): 0.51 ± 0.04 nmol/mg; transport activity (in words) (PfCRT WT (3D7) [8]): Minimal |
